Data: ChEMBL document CHEMBL1255380, “Small molecule-mediated disruption of Wnt-dependent signaling in tissue regeneration and cancer” (Nat Chem Biol, 2009)
One block for each compound: values may come before it. Active and inactive are the calls of the source. The rule behind the calls is not given here.

Assays:
[1] = molecular target: T1, Protein-serine O-palmitoleoyltransferase porcupine (Homo sapiens) (UniProt Q9H237); assay: Inhibition of porcn-mediated Shh palmitoylation in human DLD1 lysate by detergent solubility fractionation assessed as [3H]palmitate incorporation at 2.5 uM by autoradiography method
T1 sequence (whole entry): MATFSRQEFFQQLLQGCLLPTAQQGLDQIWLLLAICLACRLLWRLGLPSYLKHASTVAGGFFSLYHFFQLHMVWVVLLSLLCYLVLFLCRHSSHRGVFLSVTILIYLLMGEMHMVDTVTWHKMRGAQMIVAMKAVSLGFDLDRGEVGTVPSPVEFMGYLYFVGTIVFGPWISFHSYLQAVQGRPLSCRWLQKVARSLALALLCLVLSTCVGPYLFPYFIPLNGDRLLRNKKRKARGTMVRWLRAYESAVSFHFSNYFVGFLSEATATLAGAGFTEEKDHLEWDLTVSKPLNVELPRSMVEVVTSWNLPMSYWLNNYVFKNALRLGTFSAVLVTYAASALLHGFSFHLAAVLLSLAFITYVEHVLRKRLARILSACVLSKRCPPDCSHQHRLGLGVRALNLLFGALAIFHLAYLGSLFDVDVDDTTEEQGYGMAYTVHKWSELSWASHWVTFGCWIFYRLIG

[2] = Inhibition of Wnt3A/[…] pathway activity in mouse L cell expressing Wnt3a assessed as inhibition of […] accumulation at 5 uM after 24 hrs by Western blot analysis; type: cell-based
[3] = Inhibition of Wnt3A/[…] pathway activity in mouse L cell expressing Wnt3a assessed as decrease in phosphorylated Dvl2 level at 5 uM after 24 hrs by Western blot analysis; type: cell-based
[4] = Inhibition of Wnt3A/[…] pathway activity in mouse L cell expressing Wnt3a assessed as decrease in phosphorylated Lrp6 level at 5 uM after 24 hrs by Western blot analysis; type: cell-based
Danio rerio = organism: Danio rerio; assay: Inhibition of caudal fin regeneration after mechanical resection in zebrafish at 10 uM after 7 days; type: functional, organism-based
Summary of the method: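 Zebrafish 3-6 months old anaesthetized in 0.02% Tricaine; half of caudal fin resected with razor blade; kept at 28°C in tank water with 10μM compound or DMSO; water and compound replenished daily over assay period.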

[5] = Inhibition of Notch pathway in mouse L cells at 2.5 uM
[6] = molecular target: T1, Protein-serine O-palmitoleoyltransferase porcupine (Homo sapiens); assay: Inhibition of porcn in HEK293 cell lysate by Western blot analysis; type: cell-free
Summary of the method: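 Lysate (10mM Na2HPO4 pH7.4, […], 1% NP-40) of HEK293 cells transfected with Porcn-myc preincubated 1 hr at 4°C with DMSO, linker or competitor, then NeutrAvidin resin plus biotinylated probe (0.17 mM); rotated overnight at 4°C, washed, eluate analysed by Western blot.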

Axin-2 (Homo sapiens) [7] = molecular target: Axin-2 (Homo sapiens) (UniProt Q9Y2T1); assay: Binding affinity to Axin2 IWR-IS in HEK293 cells; type: cell-based
Axin-2 (Homo sapiens) [8] = molecular target: Axin-2 (Homo sapiens) (UniProt Q9Y2T1); assay: Binding affinity at Axin2 in HEK293 cells by Western blot method; type: cell-based
Axin-2 (Homo sapiens) [9] = molecular target: Axin-2 (Homo sapiens) (UniProt Q9Y2T1); assay: Induction of Axin2 accumulation in human DLD1 cells by Western blot analysis; type: cell-based; conditions: DLD-1
Summary of the method: (§1)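 DLD-1 cells exposed to IWR compound at 10μM for a 48 hr assay period; protein levels assessed by Western blot of cell lysates.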

[10] = Inhibition of Wnt3A/[…] pathway activity in mouse L cell expressing Wnt3a assessed as inhibition of […] accumulation at 10 uM after 24 hrs by Western blot analysis; type: cell-based
[11] = Inhibition of Wnt3A/[…] pathway activity in mouse L cell expressing Wnt3a assessed as decrease in phosphorylated Dvl2 level at 10 uM after 24 hrs by Western blot analysis; type: cell-based
[12] = Inhibition of Wnt3A/[…] pathway activity in mouse L cell expressing Wnt3a assessed as decrease in phosphorylated Lrp6 level at 10 uM after 24 hrs by Western blot analysis; type: cell-based
[13] = Inhibition of Wnt2/beta-[…] pathway activity in mouse L cell expressing Wnt2 and STF assessed as decreased firefly luciferase reporter expression; type: cell-based
[14] = Inhibition of Wnt1/beta-[…] pathway activity in mouse L cell expressing Wnt1 and STF assessed as decreased firefly luciferase reporter expression; type: cell-based
[15] = Inhibition of Wnt3A/[…] pathway activity in mouse L cell expressing Wnt3A and STF assessed as decreased firefly luciferase reporter expression; type: cell-based
Summary of the method: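 L-Wnt-STF cells (mouse L-cells stably carrying SuperTopFlash firefly luciferase reporter, control reporter and Wnt3A expression construct), ~5K per well; compounds added 24 hrs after seeding; luciferase activities read 24 hrs later; IC50s calculated from these dose-dependent assays.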

DLD-1 [16] = assay: Decrease in beta-[…] accumulation in human DLD1 cells expressing in APC mutant; type: functional, cell-based
NCI-H460 = assay: Antiproliferative activity against human H460 cells assessed as cellular ATP levels after 6 days by Cell-Titer Glow assay; type: functional, cell-based
Summary of the method: (§2)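 Cancer cells seeded at 2.5K cells/well with carrier or compound, 0.5% DMSO final; medium with compound changed every 24 hrs for 5 days; on day 6 cellular ATP quantified by CellTiter-Glo luminescence.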

DLD-1 [17] = assay: Antiproliferative activity against human DLD1 cells assessed as cellular ATP levels after 6 days by Cell-Titer Glow assay; type: functional, cell-based; summary of the method: as §2
DU-145 = assay: Antiproliferative activity against human DU145 cells assessed as cellular ATP levels after 6 days by Cell-Titer Glow assay; type: functional, cell-based; summary of the method: as §2
DLD-1 [18] = assay: Antiproliferative activity against human DLD1 cells overexpressing beta-[…] assessed as renilla luciferase activity after 6 days; type: functional, cell-based
Axin-1 (Homo sapiens) [19] = molecular target: Axin-1 (Homo sapiens) (UniProt O15169); assay: Induction of Axin1 protein stabilization in human DLD1 cells by Western blot analysis; type: cell-based; conditions: DLD-1; summary of the method: as §1
Axin-1 (Homo sapiens) [20] = molecular target: Axin-1 (Homo sapiens) (UniProt O15169); assay: Induction of Axin1 protein stabilization in human H460 cells by Western blot analysis; type: cell-based
Axin-2 (Homo sapiens) [21] = molecular target: Axin-2 (Homo sapiens) (UniProt Q9Y2T1); assay: Induction of Axin2 stabilization in human DLD1 cells assessed as inhibition of Wnt/beta-[…] pathway; type: cell-based; conditions: DLD-1
[22] = molecular target: T1, Protein-serine O-palmitoleoyltransferase porcupine (Homo sapiens); assay: Displacement of IWP-PB from porcn in HEK293 lysate by Western blot analysis
[23] = molecular target: T1, Protein-serine O-palmitoleoyltransferase porcupine (Homo sapiens); assay: Inhibition of porcn-mediated Lrp6 maturation in human DLD1 lysate by detergent solubility fractionation assessed as [3H]palmitate incorporation at 2.5 uM by autoradiography method

Chain of Axin-2 (Homo sapiens) (Q9Y2T1 whole entry): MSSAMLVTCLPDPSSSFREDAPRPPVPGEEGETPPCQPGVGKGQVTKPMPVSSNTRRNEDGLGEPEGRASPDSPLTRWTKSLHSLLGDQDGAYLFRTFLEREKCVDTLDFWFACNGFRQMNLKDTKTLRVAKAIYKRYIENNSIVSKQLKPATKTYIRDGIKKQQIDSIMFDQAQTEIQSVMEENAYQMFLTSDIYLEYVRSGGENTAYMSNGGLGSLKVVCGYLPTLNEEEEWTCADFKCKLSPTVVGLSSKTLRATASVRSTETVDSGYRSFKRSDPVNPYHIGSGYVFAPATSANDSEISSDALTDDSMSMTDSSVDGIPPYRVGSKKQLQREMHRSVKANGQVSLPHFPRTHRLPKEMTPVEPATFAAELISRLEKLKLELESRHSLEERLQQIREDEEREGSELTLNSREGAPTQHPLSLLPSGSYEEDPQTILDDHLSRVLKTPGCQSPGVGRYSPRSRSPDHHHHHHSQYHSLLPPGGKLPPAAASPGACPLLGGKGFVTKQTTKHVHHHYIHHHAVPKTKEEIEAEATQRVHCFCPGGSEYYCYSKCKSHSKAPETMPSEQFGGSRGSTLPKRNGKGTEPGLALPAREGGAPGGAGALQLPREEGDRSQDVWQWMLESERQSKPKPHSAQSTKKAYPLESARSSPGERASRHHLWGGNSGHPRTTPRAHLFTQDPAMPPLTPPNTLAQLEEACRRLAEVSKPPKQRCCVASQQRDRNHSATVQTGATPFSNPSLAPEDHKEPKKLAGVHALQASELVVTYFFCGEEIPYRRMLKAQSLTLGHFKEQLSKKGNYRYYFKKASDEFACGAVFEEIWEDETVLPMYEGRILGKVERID
Chain of Axin-1 (Homo sapiens) (O15169 whole entry): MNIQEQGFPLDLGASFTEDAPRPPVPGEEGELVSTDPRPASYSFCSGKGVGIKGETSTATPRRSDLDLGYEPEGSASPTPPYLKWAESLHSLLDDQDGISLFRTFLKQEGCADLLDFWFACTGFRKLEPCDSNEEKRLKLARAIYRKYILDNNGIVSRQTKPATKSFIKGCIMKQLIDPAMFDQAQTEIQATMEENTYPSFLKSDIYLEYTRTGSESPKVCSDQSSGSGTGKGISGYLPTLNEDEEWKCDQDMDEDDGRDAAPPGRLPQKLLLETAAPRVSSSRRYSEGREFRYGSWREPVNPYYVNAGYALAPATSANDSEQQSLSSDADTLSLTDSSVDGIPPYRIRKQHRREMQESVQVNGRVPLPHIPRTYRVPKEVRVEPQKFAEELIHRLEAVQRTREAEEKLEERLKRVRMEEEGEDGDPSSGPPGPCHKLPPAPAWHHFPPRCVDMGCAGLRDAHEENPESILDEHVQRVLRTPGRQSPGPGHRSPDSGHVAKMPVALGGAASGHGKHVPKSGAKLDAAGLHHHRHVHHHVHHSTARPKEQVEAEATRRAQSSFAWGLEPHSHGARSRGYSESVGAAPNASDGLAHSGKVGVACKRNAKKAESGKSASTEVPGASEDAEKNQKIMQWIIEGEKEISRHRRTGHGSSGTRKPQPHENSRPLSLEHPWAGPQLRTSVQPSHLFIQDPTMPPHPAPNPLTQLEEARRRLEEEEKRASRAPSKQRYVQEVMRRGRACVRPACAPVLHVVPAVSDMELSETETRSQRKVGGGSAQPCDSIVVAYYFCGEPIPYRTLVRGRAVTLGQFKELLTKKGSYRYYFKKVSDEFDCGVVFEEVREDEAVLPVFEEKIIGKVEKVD

SMILES: Cc1ccc2nc(NC(=O)CSc3nc4c(c(=O)n3-c3ccc(F)cc3)SCC4)sc2c1
inhibition [1]: inactive | inhibition [2]: Active | inhibition [3]: Active | inhibition [4]: Active | inhibition (Danio rerio): inactive | inhibition [5]: inactive

SMILES: Cc1cccc2nc(Cn3c(=O)n(CC4CCC(C(=O)NCc5ccccc5)CC4)c(=O)c4ccccc43)cc(=O)n12 (stereo unspecified)
Activity (Axin-2 (Homo sapiens) [9]): Active | inhibition [10]: Active | inhibition [11]: inactive | inhibition [12]: inactive | inhibition [13]: Active | inhibition [14]: Active | inhibition [15]: Active | inhibition (Danio rerio): Active | inhibition (DLD-1 [16]): Active | Activity (NCI-H460): inactive | Activity (DLD-1 [17]): Active | Activity (DU-145): Active | Activity (DLD-1 [18]): inactive | Activity (Axin-1 (Homo sapiens) [19]): Active | Activity (Axin-1 (Homo sapiens) [20]): Active

SMILES: N#Cc1ccccc1Cn1c(=O)n(CC2CCC(C(=O)NCc3ccccc3)CC2)c(=O)c2ccccc21 (stereo unspecified)
Activity (Axin-2 (Homo sapiens) [9]): Active | inhibition [10]: Active | inhibition [11]: inactive | inhibition [12]: inactive | inhibition [13]: Active | inhibition [14]: Active | inhibition [15]: Active | inhibition (DLD-1 [16]): Active

SMILES: O=C(Nc1cccc2cccnc12)c1ccc(N2C(=O)[C@@H]3[C@H](C2=O)[C@H]2C=C[C@@H]3C2)cc1
inhibition (Danio rerio): inactive | Activity (Axin-2 (Homo sapiens) [21]): inactive

SMILES: COc1ccc(-n2nc(C(=O)NCC(=O)Nc3nc4ccc(OC)cc4s3)c3ccccc3c2=O)cc1
inhibition [22]: Active | inhibition [23]: inactive | inhibition [1]: inactive | inhibition [2]: Active | inhibition [3]: Active | inhibition [4]: Active | inhibition (Danio rerio): inactive | inhibition [5]: inactive

SMILES: O=C(NC1CCCC1)c1ccc(Cn2c(=O)c3ccccc3n(Cc3cc(=O)n4ccccc4n3)c2=O)cc1
Activity (Axin-2 (Homo sapiens) [9]): Active | inhibition [10]: Active | inhibition [11]: inactive | inhibition [12]: inactive | inhibition [13]: Active | inhibition [14]: Active | inhibition [15]: Active | inhibition (DLD-1 [16]): Active

Continued, in another order:

Inhibition (active/inactive) [6]: Active
SMILES: Cc1ccc2nc(NC(=O)CSc3nc4c(c(=O)n3Cc3ccccc3)SCC4)sc2c1

Inhibition (active/inactive) [6]: Active | Activity (Axin-2 (Homo sapiens) [7]): Active | Activity (Axin-2 (Homo sapiens) [8]): Active
SMILES: Cc1ccc2nc(NC(=O)CSc3nc4c(c(=O)n3-c3ccc(CNC(=O)CCOCCOCCOCCNC(=O)CCCC[C@@H]5SC[C@@H]6NC(=O)N[C@@H]65)cc3)SCC4)sc2c1

Inhibition (active/inactive) [6]: Active
SMILES: O=C(CSc1nc2c(c(=O)n1-c1ccccc1)SCC2)Nc1nccs1

Activity (Axin-2 (Homo sapiens) [21]): inactive
SMILES: O=C(O)c1ccc(N2C(=O)[C@@H]3[C@H](C2=O)[C@@H]2C=C[C@H]3C2)cc1
inhibition (Danio rerio): inactive

inhibition [1]: inactive
SMILES: COc1ccccc1-n1c(SCC(=O)Nc2nc3ccc(C)cc3s2)nc2c(c1=O)SCC2
inhibition [2]: Active | inhibition [3]: Active | inhibition [4]: Active | inhibition (Danio rerio): inactive | inhibition [5]: inactive

Inhibition (active/inactive) [6]: Active
SMILES: CC1Cc2nc(SCC(=O)Nc3nc4ccccc4s3)n(Cc3ccccc3)c(=O)c2S1 (stereo unspecified)
